In the array DNA melting data of Ke et al. (doi:10.1101/2024.01.08.574731):

Assays:
[1] = folding enthalpy; higher = less favourable; fluorescence melt of hairpins on a sequencing array, two-state fit; conditions: sodium 0.088 M
Outline: (§1)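 Library hairpins on a sequenced MiSeq flow cell carried annealed Cy3 and quencher oligos, and their Cy3 fluorescence was imaged in 50 mM Na-HEPES pH 8.0 with 25 mM NaCl, in 2.5 °C steps up to 60 °C. Signals were normalised to Cy3 before quenching and to control constructs. Melting temperature and folding enthalpy were obtained from bootstrapped two-state fits, combined by inverse-variance weighting across four replicates, and the fitted temperatures were then raised by 9.35 °C to match UV melts.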

[2] = melting temperature; fluorescence melt of hairpins on a sequencing array, two-state fit, raised by 9.35 °C to match UV melts; conditions: sodium 0.088 M
Outline: as §1

Row | Sequence | folding enthalpy [1] | Tm [2]
1 | GTTGCAGGAAACTGTGAC ((..(((....)))..)) | -125 kJ/mol | 37.9 °C
2 | CGAATCCGGAAACGGTCG (((..(((....)))))) | -50 kJ/mol | 33.6 °C
3 | GGGGATTCGAAAGAACCC (((..(((....)))))) | -85.7 kJ/mol | 47.4 °C
4 | GATCGATAGGTCGATC ((((((....)))))) | -176 kJ/mol | 53 °C
5 | GTAAATGGAAACATTTGC (.(((((....))))).) | -121 kJ/mol | 38.6 °C
6 | GGATCGAAAGATCC (((((....))))) | -124 kJ/mol | 65.3 °C
7 | GCACTTCGAAAGAACTGC (((.(((....))).))) | -92.6 kJ/mol | 34.4 °C
8 | GCAACTGGAAACAGTTAC (.(((((....))))).) | -60.5 kJ/mol | 36.3 °C
9 | GACCCTGGAAACAGGGCC (.(((((....))))).) | -71.9 kJ/mol | 47.2 °C
10 | GCGGTCGCCGC ((((...)))) | -23.5 kJ/mol | 60.6 °C
11 | GTTGTAACGAAAGTTAAC (((..(((....)))))) | -109 kJ/mol | 37.9 °C
12 | GTGGCAGGAAACTGCTGC (..((((....))))..) | -72.8 kJ/mol | 44.2 °C
13 | GAAGCCGAAAGGCGCTTC ((((((....)))..))) | -58.9 kJ/mol | 56.2 °C
14 | GCGAGCGAAAGCTGCCGC ((((((....)))..))) | -54.8 kJ/mol | 53.5 °C
15 | GATCATAAATATGATC ((((((....)))))) | -173 kJ/mol | 45.2 °C
16 | GATAAGGGAAACCTTATC (((((((....))))))) | -185 kJ/mol | 49.7 °C
17 | GTCCCCGAAAGGGACGAC ((((((....)))..))) | -75.4 kJ/mol | 69.3 °C
18 | GTGCACGAAAGTGACAC ((((((....))).))) | -109 kJ/mol | 52.9 °C
19 | GGGCTCGAAAGAGTTCCC ((((((....)))..))) | -87.7 kJ/mol | 43.5 °C
20 | GCGCCAGGAAACCGGCGC (((((.(....).))))) | -95.4 kJ/mol | 69.1 °C
21 | GGACGGCCGAAAGGCTCC (((..(((....)))))) | -45.1 kJ/mol | 34.1 °C
22 | GTGTTTCCGAAAGGACAC (((..(((....)))))) | -97.9 kJ/mol | 43.4 °C
23 | GCGATGTTCGC ((((...)))) | -77.6 kJ/mol | 49.9 °C

Row | Sequence | folding enthalpy [1] | Tm [2]
24 | GTCCCCCCGAAAGGGGAC (((..(((....)))))) | -70.8 kJ/mol | 59.5 °C
25 | GTGAGTTCGAAAGAACAC (((..(((....)))))) | -64.4 kJ/mol | 44.6 °C
26 | GCGAGGATCGC ((((...)))) | -99.2 kJ/mol | 59.4 °C
27 | GAAGCCGAAAGGCACTTC ((((((....)))..))) | -50 kJ/mol | 42.4 °C
28 | GCGAGCCGAAAGGCCCGC (((.(((....))).))) | -109 kJ/mol | 67.8 °C
29 | GTCGCGCCGAAAGGCGAC (((..(((....)))))) | -32.2 kJ/mol | 43 °C
30 | GGATTCGGAAACGGATTC (.((.((....)).)).) | -69.9 kJ/mol | 32.3 °C
31 | GGGTTAGGAAACCAACCC (((((.(....).))))) | -142 kJ/mol | 45.6 °C
32 | GATCCTTCGAAGGATC ((((((....)))))) | -207 kJ/mol | 54.1 °C
33 | GGTAATGAAAATTACC ((((((....)))))) | -135 kJ/mol | 48.4 °C
34 | GCTTAGGGAAACCTAGGC ((.((((....)))).)) | -143 kJ/mol | 44.4 °C
35 | GTCCTCGAAAGAGAGGAC ((((((....)))..))) | -127 kJ/mol | 52.9 °C
36 | GAGAACGGAAACGTTCTC (((((((....))))))) | -175 kJ/mol | 64.7 °C
37 | GAGTGCGAAAGCAAGCTC ((((((....)))..))) | -59.5 kJ/mol | 43.6 °C
38 | GAACACGAAAGTGGATTC ((((((....)))..))) | -77.6 kJ/mol | 39.8 °C
39 | GTGCCAGGAAACTGACAC (((.(((....))).))) | -149 kJ/mol | 47.5 °C
40 | GTAAGCGAAAGCTATAC ((((((....))).))) | -62.3 kJ/mol | 33.8 °C
41 | GTGTAACGAAAGTTCCAC (((.(((....))).))) | -94.3 kJ/mol | 38.9 °C
42 | GCAAAGAAATTTGC (((((....))))) | -81.2 kJ/mol | 38.9 °C
43 | GACGTGGGAAACCACGCC (.(((((....))))).) | -58.5 kJ/mol | 48.6 °C
44 | GCAGAGCGAAAGCTTTGC (((.(((....))).))) | -223 kJ/mol | 56.1 °C
45 | GTGAACGCGAAAGCGCAC (((..(((....)))))) | -61.8 kJ/mol | 42.3 °C
46 | GGGCCCGGAAACGAGCCC ((((.((....)).)))) | -199 kJ/mol | 57.5 °C

Row | Sequence | folding enthalpy [1] | Tm [2]
47 | GACATTGCGAAAGCAGTC (((..(((....)))))) | -41.9 kJ/mol | 32.4 °C
48 | GATCTCTTAGAGATC ((((((...)))))) | -163 kJ/mol | 53.1 °C
49 | GGGGTGCGAAAGCATCCC (((.(((....))).))) | -119 kJ/mol | 68.4 °C
50 | GTTTGTGGAAACGCAAAC (((((.(....).))))) | -151 kJ/mol | 48.4 °C
51 | GGTATGGGAAACTATGCC ((.((.(....).)).)) | -99.2 kJ/mol | 30.9 °C
52 | GCATCCGAAAGGAGTGC ((((((....))).))) | -94.2 kJ/mol | 51.2 °C
53 | GCCTACGGAAACGCAGGC ((((.((....)).)))) | -115 kJ/mol | 52.6 °C
54 | GCGTAAGGAAACTCACGC ((((.((....)).)))) | -111 kJ/mol | 43.8 °C
55 | CGGCCGGAAACGGTCCCG ((((((....)))..))) | -54.7 kJ/mol | 41 °C
56 | GATCCTTTGAAGGATC ((((((....)))))) | -151 kJ/mol | 52.4 °C
57 | GTAGACGAAAGTCTTAC ((((((....))).))) | -61.2 kJ/mol | 38.6 °C
58 | GATCCACCAGTGGATC ((((((....)))))) | -212 kJ/mol | 56.1 °C
59 | GATCCTCAATAGGATC ((((((....)))))) | -143 kJ/mol | 49.5 °C
60 | GGTTGCCCGAAAGGGACC (((..(((....)))))) | -48.3 kJ/mol | 37.9 °C
61 | GCAGAGGGAAACCCCTGC ((((.((....)).)))) | -141 kJ/mol | 49 °C
62 | GCGTTACCGAAAGGTCGC (((..(((....)))))) | -106 kJ/mol | 51.1 °C
63 | GGGCGCGAAAGCGCACCC ((((((....)))..))) | -38.5 kJ/mol | 66.3 °C
64 | GACCACCGAAAGGTCGTC (((.(((....))).))) | -124 kJ/mol | 45.1 °C
65 | GTAACAGGAAACTGTTGC (.(((((....))))).) | -102 kJ/mol | 45.3 °C
66 | GTGGCCCGAAAGGGCAC (((.(((....)))))) | -43.2 kJ/mol | 62 °C
67 | GGGCTCGGAAACGAACCC (((.(((....))).))) | -196 kJ/mol | 51 °C
68 | GATCAGGCAGCTGATC ((((((....)))))) | -143 kJ/mol | 52.4 °C
69 | GCACCCGGAAACGGGCGC ((.((((....)))).)) | -159 kJ/mol | 61.5 °C
